# From PubChem BioAssay AID624038 (The Scripps Research Institute Molecular Screening Center, 2012)
# About 1,100 (0.31%) of roughly 360,000 compounds were called active. For the sample, actives were picked, then their nearest neighbours and some compounds at random. Values without a mark were called inactive.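 How the source made its calls: active means activation above the run cutoff, the mean activation of all test compounds plus 3 SD (cut at about 18% in these data); inactive means the rest.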
# Target: Muscarinic acetylcholine receptor M5 (Homo sapiens) (UniProt P08912)
# Assay: human M5 muscarinic receptor positive allosteric modulators, primary screen, CHO-K1 cells, Fluo-8 calcium fluorescence (AID 624038)
# Settings: CHO-K1 hM5, Fluo-8 calcium, ACh EC20 PAM; at 3 µM; hits give high values; 0% = ACh EC20, 100% = ACh EC100
# Procedure, shortened: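 Assay system: CHO-K1 hM5 cells / Incubation: Fluo-8 loading 80 min at 37 °C plus 30 min room temperature / Technique: Fluo-8 calcium dye fluorescence, kinetic read / Repeats: single replicate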
# Chain of Muscarinic acetylcholine receptor M5 (Homo sapiens) (P08912 whole entry, looked up): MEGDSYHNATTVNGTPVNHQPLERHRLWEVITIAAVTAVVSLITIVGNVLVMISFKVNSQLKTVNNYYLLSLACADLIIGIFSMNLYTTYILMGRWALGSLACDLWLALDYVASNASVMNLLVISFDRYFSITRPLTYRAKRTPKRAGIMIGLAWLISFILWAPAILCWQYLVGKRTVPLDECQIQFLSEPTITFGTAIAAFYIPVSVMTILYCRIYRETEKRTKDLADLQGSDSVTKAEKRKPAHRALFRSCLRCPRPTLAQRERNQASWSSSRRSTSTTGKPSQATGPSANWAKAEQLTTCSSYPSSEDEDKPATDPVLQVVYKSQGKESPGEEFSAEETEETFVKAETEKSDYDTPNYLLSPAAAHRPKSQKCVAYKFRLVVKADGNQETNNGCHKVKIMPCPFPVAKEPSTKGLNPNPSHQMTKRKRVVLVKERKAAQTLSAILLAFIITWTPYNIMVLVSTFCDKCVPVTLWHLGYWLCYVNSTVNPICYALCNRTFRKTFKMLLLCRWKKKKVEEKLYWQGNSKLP
row,SMILES,activation
1,O=C(COC(=O)c1ccc(Cl)nc1)NCc1cccs1,-12.7%
2,O=S(=O)(NCCc1ccccc1)c1ccccc1,20.4% (active)
3,COCCNc1nc(N)c([N+](=O)[O-])c(NCCO)n1,-6.19%
4,Cc1ccc2[nH]c(=O)c(COC(=O)c3ccccn3)cc2c1,-8.69%
5,CCOc1cc(C(C(=O)NCC2CCCO2)N(C(=O)Cn2nnc3ccccc32)c2cccc(OC)c2)ccc1O (stereo not drawn),19% (active)
6,CN(C)CCCN1C(=O)CSC1c1ccc([N+](=O)[O-])cc1 (stereo not drawn),8.84%
7,CCCC1=Nc2cc(C(=O)NCc3ccco3)ccc2Sc2ccccc21,19.8% (active)
8,COc1ccc(COC(=O)N/N=C(\C)CC(=O)Nc2ccc(Cl)cc2)cc1,-3.42%
9,CCCCN(CC)CCNC(=O)c1[nH]c(C)c(C(C)=O)c1C,-11.2%
10,Cc1c(C(=O)NCC2CC2)sc(=O)n1Cc1cccc(F)c1,2.84%
11,CCc1nc2ccc(C(=O)N3CCC(O)(Cc4ccccc4)CC3)cn2c1N(C)C(=O)Cc1ccccc1,1.27%
12,CCOc1ccc(CCNC(=O)C(CC)n2nc(C)n3c(cc4sccc43)c2=O)cc1OCC (stereo not drawn),-4.37%
13,O=C(Nc1cc(S(=O)(=O)N2CCOCC2)ccc1OCC(F)(F)F)c1ccc(N2CCCC2=O)cc1,-1.35%
14,COc1ccc(C(C(=O)NC2CCCCC2)N(C(=O)CCl)c2ccccc2Cl)cc1 (stereo not drawn),28.1% (active)
15,Cc1ccc(-c2cccc([C@H]3[C@@H]4C=CC[C@@H](C)[C@@H]4C(=O)N3Cc3ccccc3)c2)cc1,-3.69%
16,Nc1c(-c2ccc(F)cc2)cnn1C1CCS(=O)(=O)C1 (stereo not drawn),0.13%
17,Cn1ncc2c(NNC(=O)Cc3cccc4ccccc34)ncnc21,6.42%
18,Cc1c(-c2ccccc2)nc(N)c(C#N)c1-c1cccs1,-5.86%
19,COc1ccccc1C(=O)Nc1ccc(OCC(=O)N2CCCCC2)cc1,1%
20,COc1ccc2c(-c3ccccc3)cc(SCC(=O)N(C)C3CCS(=O)(=O)C3)nc2c1 (stereo not drawn),-0.41%
21,CC(C)(C)NC(=O)CN(C(=O)c1ccc(Cl)nc1)c1cccc2ccccc12,22.9% (active)
22,COc1ccc(NC(=O)CSc2nnc(-c3ccccc3F)n2C2CC2)cc1S(N)(=O)=O,4.72%
23,CCCCCCCCCCCCN1C(=O)CSC1c1cccnc1 (stereo not drawn),22.7% (active)
24,COc1cc(C(=O)OCC(=O)NC(C)CCc2ccccc2)cc(OC)c1OC (stereo not drawn),-10.1%

row,SMILES,activation
1,CN(C)c1ccc(NC(=S)N(CCc2ccccc2)C2CC(=O)N(c3c(Cl)cccc3Cl)C2=O)cc1 (stereo not drawn),8.56%
2,COc1ccc(NC(=O)CNC(=O)Cn2ccc3ccccc3c2=O)c(OC)c1,0.07%
3,O=C(NCc1ccco1)c1cccc(-c2ccc3nncn3c2)c1,-4.68%
4,CCOc1ccc(N2C(=O)CC(N(CCc3ccc(OC)c(OC)c3)C(=S)Nc3ccccc3)C2=O)cc1 (stereo not drawn),21.9% (active)
5,CC(NC(=O)C(=O)N/N=C/c1ccc(Cl)cc1)c1ccccc1 (stereo not drawn),-5.3%
6,Cc1ccc2[nH]c(=O)c(CN(C)S(=O)(=O)c3cccc4nonc34)cc2c1,4.24%
7,COc1ccc(OC)c(S(=O)(=O)NCCC(C)C)c1,3.29%
8,CCOC(=O)c1cnc2c(c(C)nn2CC)c1Cl,0.72%
9,Cc1nn(C)c(C(=O)NNC(=S)NC2CCCCC2)c1Cl,-3.58%
10,O=C(Nc1cccc(C(=O)O)c1)/C(=C\c1ccccc1)NC(=O)c1ccc(Br)o1,-2.27%
11,C[C@H]1CC[C@]2(O[C@@H](CCO)C[C@@H](O)[C@@H]2O)O1,5.16%
12,COc1ccccc1-c1n[nH]nc1C1=CC(=O)CC(C)(C)C1,-0.48%
13,CCOC(=O)c1c(C)[nH]c(C(=O)NCCN2CCOCC2)c1C,-4.21%
14,O=C(Cn1[nH]c(=O)c2ccccc2c1=O)Nc1cccc(-c2nnc3n2CCCCC3)c1,22.3% (active)
15,O=C(NCc1ccccc1)C1c2ccccc2OCC(=O)N1C1CC1 (stereo not drawn),6.75%
16,Cc1cc(C)cc(C(=O)N2CCN=C2SCc2ccc([N+](=O)[O-])cc2)c1,-5.65%
17,c1ccc(CCc2ccccn2)cc1,-5.1%
18,O=C(c1ccc(Br)o1)N1CCN(CCOc2ccccc2)CC1,4.96%
19,COCCNC(=O)C1CCN(C(=O)C2CC(=O)N(c3ccc(C)cc3)C2)CC1 (stereo not drawn),19.9% (active)
20,Cc1cc(C)nc(SCc2nnc(SCC(=O)Nc3ncc(C)s3)n2Cc2ccco2)n1,-4.62%
21,CCCCNC(=O)c1ccccc1NC(=O)c1ccccc1N(C)S(C)(=O)=O,21.6% (active)
22,O=C(Nc1ccc(Cl)cn1)Nc1cccs1,29.7% (active)
23,COc1ccc(/C=C(/NC(=O)c2ccco2)C(=O)Nc2ccc(C(C)=O)cc2)cc1,5.57%
24,CN(C)c1ccc(/C=N/NC(=O)C(O)c2ccc(Br)cc2)cc1 (stereo not drawn),20.2% (active)

row,SMILES,activation
1,O=C(/C=C/c1c(F)cccc1Cl)Nc1nn[nH]n1,-6.11%
2,COc1ccc(/C=N/NC(=O)C(C)N(c2ccc(OC)cc2)S(C)(=O)=O)cc1 (stereo not drawn),-7.14%
3,O=C(NNc1nc(N2CCCC2)nc(N2CCCC2)n1)c1ccccc1,6.43%
4,CCC(C)NC(=O)c1ccccc1NC(=O)c1ccccc1N(C)S(C)(=O)=O (stereo not drawn),2.75%
5,CC(=O)Oc1ccc(-c2cccc(C(=O)N3CCCCC3)c2)cc1,-3.42%
6,CCN(Cc1ccccc1)S(=O)(=O)c1cc2c3c(c1)CCN3C(=O)CC2,3.77%
7,O=c1c2cc(-c3ccccc3)sc2nc2n1N=C(c1cccs1)CS2,9.65%
8,COc1ccc(OC)c(S(=O)(=O)Nc2ccccc2F)c1,-7.66%
9,Cc1cccc(-n2nc3c(c2NC(=O)c2cc4ccccc4o2)CS(=O)(=O)C3)c1,0.74%
10,COc1cc(Cn2c3ccc(NC(=O)CC(C)c4ccccc4)cc3c(=O)n2C)ccc1F (stereo not drawn),-5.77%
11,CCC(C(=O)N1CCN(S(=O)(=O)c2sc(C(=O)O)c(C)c2C(=O)O)CC1)c1ccccc1 (stereo not drawn),5.73%
12,CCC1CCCCN1CCNC(=O)c1[nH]c(C)c(C(C)=O)c1C (stereo not drawn),20.7% (active)
13,Cc1nc2sc(C(c3ccco3)N3CCOCC3)c(O)n2n1 (stereo not drawn),20.1% (active)
14,CC(C)(C)n1nc(Cc2cccc3ccccc23)c(C#N)c1N,-3.53%
15,CCCCNC(=O)c1ccccc1NC(=O)C1=C(C)OCCS1,-4.46%
16,COc1ccc(-c2c(C#Cc3ccccc3)c3ccccc3n2C)cc1,0.62%
17,CCCc1ccc(C(=O)[C@@H]2[C@@H](C(C)=O)N3c4ccc(F)cc4C=C[C@@H]3[C@@]23C(=O)Nc2ccccc23)cc1,25.3% (active)
18,Cc1ccc(C(C)(C)C)c(OCCCCN2CCCC2)c1,-4.25%
19,CCN(Cc1ccccc1)C(=O)Cc1ccc(OC)c(S(=O)(=O)N2CCOCC2)c1,0.97%
20,CCOc1ccccc1NC(=O)NC1CCCCCCC1,-0.6%
21,CCOC(=O)C(C)N(c1ccccc1Cl)S(C)(=O)=O (stereo not drawn),4.74%
22,Cc1ccc(S(=O)(=O)N(C)C)cc1NC(=O)COC(=O)/C=C/c1cccs1,1.46%
23,O=C(NC1CCN(C(=S)NCc2ccco2)CC1)c1ccc(F)cc1,-4.46%
24,Cc1ccc2nc3c(cc(C(=O)NCCc4ccccc4)c(=N)n3CC3CCCO3)c(=O)n2c1 (stereo not drawn),2.81%

row,SMILES,activation
1,Cc1cc(C)n(-c2cc(Oc3ccccc3)ncn2)n1,34.2% (active)
2,Cc1ccc(OCC(=O)N2CCN(S(=O)(=O)c3ccc(Cl)s3)CC2)cc1C,6.01%
3,Cc1ccc(S(=O)(=O)NNC(=O)/C=C/c2cccc(F)c2)cc1,-0.46%
4,O=C1COc2ccc(C(=O)COC(=O)c3ccccc3Cl)cc2N1,-8.98%
5,O=C(CCN1C(=O)[C@@H]2Cc3ccccc3CN2C1=O)NCc1ccccc1,21.5% (active)
6,Cc1ccc(C(c2sc3nc(C)nn3c2O)N2CCN(c3ccccc3)CC2)cc1 (stereo not drawn),5.14%
7,CCN(CC)C(=O)CN(c1cccc(OC)c1)S(=O)(=O)c1ccc(C)cc1,24% (active)
8,O=C(O)C(CCc1ccccn1)c1ccccc1 (stereo not drawn),19.2% (active)
9,CCN(CCn1cccn1)C(=O)CC1C(=O)NCCN1Cc1cccc(OC)c1OC (stereo not drawn),-1.21%
10,Cc1cccc(-c2noc(-c3ccc(F)cc3)n2)c1,18.1% (active)
11,O=C(CNC(=O)c1ccccc1F)c1ccc(Br)cc1,1.83%
12,Cc1ccc(-c2nnc(CN3CCN(C)CC3)o2)cc1,5.27%
13,CSCC(=O)N1CCCC(C(=O)c2cc(F)ccc2F)C1 (stereo not drawn),-4.39%
14,O=C(CSc1nc2ncccc2[nH]1)Nc1ccc2c(c1)OCCO2,-2.19%
15,NC(=O)C1=C[C@@H](c2ccc3c(c2)OCO3)C[C@@H](OCCCCO)O1,-3.38%
16,CSc1ccc(C(=O)C2CCCN(C(=O)c3ccc(C)nc3)C2)cc1 (stereo not drawn),-1.27%
17,CC1(C(=O)NS(=O)(=O)c2ccc(Cl)cc2)CCN1C(=O)CC1CCCC1 (stereo not drawn),0.43%
18,Cc1cc(C)nc(-n2nc(C)cc2NC(=O)c2ccc(F)cc2F)n1,3.36%
19,Cc1noc(/C=C/c2ccco2)c1S(=O)(=O)N1CCC(C(=O)N2CCc3ccccc32)CC1,-9.2%
20,CCOC1CS(=O)(=O)CC1OCC (stereo not drawn),27.7% (active)
21,C=CCN1C(=O)C(O)(CC(=O)c2ccccn2)c2ccccc21 (stereo not drawn),0.57%
